In data set [1] the test system is MDA-MB-231. Nature of the data set: […] in human MDA-MB-231 cells assessed as induction of LC3-II accumulation at 1 umol/L for 48 hrs by Western blot analysis. It is filed as functional, cell-based. As to conditions: dose 1.0 µmol/L. A general note: A western blot detects proteins with antibodies after separation by electrophoresis.
Data set [2] deals with MDA-MB-231. Nature of the data set: Induction of autophagy in human MDA-MB-231 cells assessed as induction of LC3-II accumulation at 10 to 20 umol/L incubated for 72 hrs by Western blot analysis. The conditions noted are these: dose 10-20 µmol/L. It is filed as functional, cell-based.
The test system of data set [3] is HepG2. In words: Cytotoxicity against human HepG2 cells assessed as effect on cell viability after 72 hrs by MTT analysis. It is filed as functional, cell-based. In a few lines: (§1)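 Cells in DMEM with 10% FBS at 37°C, 5% CO2, plated in 96-well plates and drug-treated for 72 h. MTT 0.5 mg/ml added for 4 h, formazan dissolved in DMSO, absorbance read at 550 nm. Means and SDs; Student's t-test.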

Data set [4] deals with HepG2. Nature of the data set: Cytotoxicity against human HepG2 cells assessed as effect on cell viability incubated for 72 hrs by MTT analysis. It counts as functional, cell-based. In short, it runs like this: as §1
The test system of data set [5] is MDA-MB-231. In words: Induction of autophagy in human MDA-MB-231 cells assessed as induction of LC3-II accumulation at 10 umol/L for 48 hrs by Western blot analysis. The conditions noted are these: dose 10.0 µmol/L.
Data set [6] deals with MDA-MB-231. In words: Induction of autophagy in human MDA-MB-231 cells assessed as change in total LAMP2 expression at 10 umol/L measured after 24 hrs in presence of bafilomycin A1 by Western blot analysis. It counts as toxicity, cell-based. The conditions noted are these: mda-mb-231, 24 h, 10 µM, dose 10 µmol/L.
Data set [7] has as its system MDA-MB-231. In words: Induction of autophagy in human MDA-MB-231 cells assessed as increase in LC3-II accumulation at 10 umol/L incubated for 24 hrs in presence of bafilomycin A1 by Western blot analysis. It counts as functional, cell-based. As to conditions: dose 10.0 µmol/L.
Data set [8] relates to A549. Nature of the data set: […] in human A549 cells assessed as induction of LC3-II accumulation at 10 to 20 umol/L measured after 24 hrs by Western blot analysis. It is filed as functional, cell-based. The conditions noted are these: dose 10-20 µmol/L. In short, it runs like this: (§2)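 A549 and HepG2 cells drug-treated with or without bafilomycin A1. Lysates made in Tris pH 7.5/NP-40 buffer with protease and phosphatase inhibitors, 25–50 μg run on 7–12% SDS-PAGE, probed for LC3B, ECL detection.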

Data set [9] deals with HepG2. Nature of the data set: Potentiation of sorafenib-induced anticancer activity in human HepG2 cells assessed as increase in LC3-II accumulation at 10 umol/L measured after 72 hrs by Western blot analysis. It is filed as functional, cell-based. As to conditions: dose 10.0 µmol/L. In a few lines:
(§3)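 HepG2 cells given 5 μmol/l sorafenib, with or without 10 μmol/l compound, for 72 h. Whole-cell lysates immunoblotted for PARP1, LC3B and β-actin.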

For data set [10], the system named is HepG2. Nature of the data set: Potentiation of sorafenib-induced anticancer activity in human HepG2 cells at 10 umol/L measured after 72 hrs by MTT assay. The conditions noted are these: dose 10.0 µmol/L. It is filed as functional, cell-based. In a few lines: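 HepG2 cells given a range of sorafenib doses, with or without 10 μmol/l compound, for 72 h. Viability by MTT (0.5 mg/ml, 4 h, DMSO, A550). Student's t-test against untreated cells.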

The subject of data set [11] is MDA-MB-231. Nature of the data set: […] in human MDA-MB-231 cells assessed as induction of LC3-II accumulation at 10 umol/l measured after 24 hrs in presence of class III PI3K inhibitor 3-methyladenine by Western blot analysis. It counts as functional, cell-based. The conditions noted are these: dose 10.0 µmol/L.
Data set [12] deals with MDA-MB-231. Nature of the data set: Cytotoxicity against human MDA-MB-231 cells assessed as reduction in cell viability measured after 72 hrs in presence of class III PI3K inhibitor 3-methyladenine by MTT assay. It is filed as functional, cell-based. A general note: Tetrazolium dyes change colour on reduction, which living cells bring about.
Data set [13] relates to MDA-MB-231. Nature of the data set: Induction of autophagy in human MDA-MB-231 cells assessed as change in total LAMP2 expression at 10 umol/L measured after 24 hrs by Western blot analysis. It is filed as toxicity, cell-based. The conditions noted are these: mda-mb-231, 24 h, 10 µM, dose 10 µmol/L.
Data set [14] deals with MDA-MB-231. In words: Induction of autophagy in human MDA-MB-231 cells assessed as reduction in expression of p62 at 10 umol/L incubated for 24 hrs by Western blot analysis. It counts as functional, cell-based. As to conditions: dose 10.0 µmol/L.
Data set [15] has as its system A549. Nature of the data set: […] in human A549 cells assessed as induction of LC3-II accumulation at 10 to 20 umol/L measured after 24 hrs in presence of bafilomycin A1 by Western blot analysis. As to conditions: dose 10-20 µmol/L. It counts as functional, cell-based. In short, it runs like this:
as §2

The subject of data set [16] is MDA-MB-231. Nature of the data set: Cytotoxicity against human MDA-MB-231 cells assessed as reduction in cell viability after 72 hr by MTT analysis. It counts as functional, cell-based. In short, it runs like this:
as §1

Data set [17] deals with HepG2. In words: Cytotoxicity against human HepG2 cells assessed as reduction in cell viability at 10 umol/L measured after 72 hrs in presence of class III PI3K inhibitor 3-methyladenine by MTT assay. It is filed as functional, cell-based. The conditions noted are these: dose 10.0 µmol/L. In short, it runs like this:
(§4)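 HepG2 and A549 cells pretreated 1 h with 2 mmol/l 3-MA, then exposed to 10 μmol/l compound for 72 h. Viability read by MTT (0.5 mg/ml, 4 h, formazan in DMSO, A550). Means and SDs; Student's t-test against cells without 3-MA.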

Data set [18] concerns HepG2. In words: […] in human HepG2 cells assessed as induction of LC3-II accumulation at 10 to 20 umol/L measured after 24 hrs by Western blot analysis. It counts as functional, cell-based. The conditions noted are these: dose 10-20 µmol/L. In a few lines: as §2
For data set [19], the target named is Histone-lysine N-methyltransferase EZH2 (Homo sapiens) (UniProt Q15910). In words: Inhibition of EZH2 in human MDA-MB-231 cells assessed as reduction in H3K27-me3 level at 10 umol/L incubated for 72 hrs by Western blot analysis. The conditions noted are these: dose 10.0 µmol/L. It counts as cell-based.
Histone-lysine N-methyltransferase EZH2 (Homo sapiens), sequence (Q15910 whole entry, looked up): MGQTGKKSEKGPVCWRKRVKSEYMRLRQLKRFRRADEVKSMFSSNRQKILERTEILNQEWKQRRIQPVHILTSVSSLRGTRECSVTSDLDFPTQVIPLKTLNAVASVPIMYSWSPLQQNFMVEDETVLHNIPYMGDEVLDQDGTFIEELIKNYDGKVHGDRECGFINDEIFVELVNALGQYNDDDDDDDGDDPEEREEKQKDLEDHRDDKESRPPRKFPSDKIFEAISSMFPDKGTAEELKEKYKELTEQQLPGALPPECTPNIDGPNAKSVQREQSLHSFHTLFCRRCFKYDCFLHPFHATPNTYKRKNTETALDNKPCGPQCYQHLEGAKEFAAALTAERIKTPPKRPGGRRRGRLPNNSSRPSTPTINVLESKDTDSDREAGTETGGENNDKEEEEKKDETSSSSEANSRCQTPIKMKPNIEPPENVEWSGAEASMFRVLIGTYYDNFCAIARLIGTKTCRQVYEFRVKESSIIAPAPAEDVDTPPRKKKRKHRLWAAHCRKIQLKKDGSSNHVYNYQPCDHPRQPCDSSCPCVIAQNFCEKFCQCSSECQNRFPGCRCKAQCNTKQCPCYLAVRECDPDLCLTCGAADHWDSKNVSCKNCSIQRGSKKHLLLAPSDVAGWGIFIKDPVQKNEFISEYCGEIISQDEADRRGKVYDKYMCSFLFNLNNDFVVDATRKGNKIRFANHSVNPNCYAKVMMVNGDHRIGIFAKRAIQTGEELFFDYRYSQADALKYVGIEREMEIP
Data set [20] deals with MDA-MB-231. Nature of the data set: Induction of autophagy in human MDA-MB-231 cells assessed as formation of autophagic vacuoles by measuring increase in Cyto-ID fluorescence intensity at 10 umol/L by measured after 24 hrs by Cyto-ID/Hoechst 33342 fluorescence microscopic analysis. It counts as functional, cell-based. As to conditions: dose 10.0 µmol/L. In short, it runs like this: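 MDA-MB-231 cells washed twice in PBS with 5% FBS, then stained with Cyto-ID detection reagent plus Hoechst 33342 for 30 min at 37°C. Cells washed and autophagic vacuoles imaged by fluorescence microscopy.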

The test system of data set [21] is HepG2. In words: […] in human HepG2 cells assessed as induction of LC3-II accumulation at 10 to 20 umol/L measured after 24 hrs in presence of bafilomycin A1 by Western blot analysis. It counts as functional, cell-based. The conditions noted are these: dose 10-20 µmol/L. In a few lines: as §2
For data set [22], the system named is MDA-MB-231. In words: Induction of apoptosis in human MDA-MB-231 cells assessed as induction of cleavage of PARP at 10 to 20 umol/L incubated for 72 hrs by Western blot analysis. The conditions noted are these: dose 10-20 µmol/L. It is filed as functional, cell-based.
For data set [23], the system named is A549. In words: Cytotoxicity against human A549 cells assessed as reduction in cell viability at 10 umol/L measured after 72 hrs in presence of class III PI3K inhibitor 3-methyladenine by MTT assay. It counts as functional, cell-based. The conditions noted are these: dose 10.0 µmol/L. In short, it runs like this:
as §4

Data set [24] relates to MDA-MB-231. In words: Induction of apoptosis in human MDA-MB-231 cells assessed as reduction in pro-caspase-3 expression at 10 to 20 umol/L incubated for 72 hrs by Western blot analysis. As to conditions: dose 10-20 µmol/L. It is filed as functional, cell-based.
Data set [25] concerns MDA-MB-231. Nature of the data set: Induction of autophagy in human MDA-MB-231 cells assessed as induction of LC3-II accumulation at 10 to 20 umol/L incubated for 24 hrs by Western blot analysis. It counts as functional, cell-based. The conditions noted are these: dose 10-20 µmol/L.
In data set [26] the test system is HepG2. Nature of the data set: Potentiation of sorafenib-induced anticancer activity in human HepG2 cells assessed as increase in cleaved PARP expression at 10 umol/L measured after 72 hrs by Western blot analysis. The conditions noted are these: dose 10.0 µmol/L. It counts as functional, cell-based. In short, it runs like this:
as §3

In data set [27] the test system is MDA-MB-231. In words: Induction of apoptosis in human MDA-MB-231 cells assessed as induction of cleavage of caspase-3 at 10 to 20 umol/L incubated for 72 hrs by Western blot analysis. It counts as functional, cell-based. The conditions noted are these: dose 10-20 µmol/L.
The test system of data set [28] is MDA-MB-231. In words: Induction of autophagy in human MDA-MB-231 cells assessed as downregulation of p62 expression at 10 umol/L measured after 24 hrs in presence of bafilomycin A1 by Western blot analysis. The conditions noted are these: dose 10.0 µmol/L. It is filed as functional, cell-based.
The target of data set [29] is Histone-lysine N-methyltransferase EZH2 (Homo sapiens) (UniProt Q15910). Nature of the data set: Inhibition of EZH2 in human HepG2 cells assessed as reduction in H3K27-me3 level at 10 umol/L incubated for 72 hrs by Western blot analysis. It is filed as cell-based. The conditions noted are these: dose 10.0 µmol/L.
For data set [30] the target is unchanged. In words: Inhibition of EZH2 in human A549 cells assessed as reduction in H3K27-me3 level at 10 umol/L incubated for 72 hrs by Western blot analysis. The conditions noted are these: dose 10.0 µmol/L. It is filed as cell-based.
For data set [31], the system named is HepG2. In words: Induction of autophagy in human HepG2 cells assessed as accumulation of LC3-II at 10 umol/L measured after 24 hrs by Western blot analysis. It is filed as functional, cell-based. As to conditions: dose 10.0 µmol/L. In a few lines: (§5)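 HepG2 cells given 2.5–10 μmol/l sorafenib for 24 h; whole-cell lysates immunoblotted for EZH2, LC3B and GAPDH, with ECL detection.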

Data set [32] concerns HepG2. Nature of the data set: Anticancer activity in human HepG2 cells assessed as inhibition of EZH2 expression measured after 24 hrs by Western blot analysis. It is filed as functional, cell-based. As to conditions: dose 2.5-10 µmol/L. In a few lines:
as §5

Data on five compounds can be found in ChEMBL document CHEMBL5712884, “S-Adenosyl-L-methionine-competitive inhibitors of the histone methyltransferase EZH2 induce autophagy and enhance drug sensitivity in cancer cells” (Anticancer Drugs, 2015).

The structures appear in SMILES notation. The source made the active and inactive calls. No cut-off for these calls is given here.

`CC(=O)O[C@H]1C(=O)[C@@]2(C)[C@H]([C@H](OC(=O)c3ccccc3)[C@]3(O)C[C@H](OC(=O)[C@H](O)[C@@H](NC(=O)c4ccccc4)c4ccccc4)C(C)=C1C3(C)C)[C@]1(OC(C)=O)CO[C@@H]1C[C@@H]2O`: the result in the data set on MDA-MB-231 [1] was Active.
`CCCc1cc(C)[nH]c(=O)c1CNC(=O)c1cc(-c2ccnc(N3CCN(C)CC3)c2)cc2c1cnn2C(C)C`: the outcome with MDA-MB-231 [2], in the data set with HepG2 [3], in the data set on HepG2 [4], in the data set on MDA-MB-231 [5], in the data set with MDA-MB-231 [7] and with A549 [8] was Active. Besides, the result in the data set with HepG2 [9], with HepG2 [10], in the data set on MDA-MB-231 [14], in the data set on A549 [15], with HepG2 [18] and with MDA-MB-231 [20] was Active. For the same compound, the outcome in the data set on HepG2 [21], with MDA-MB-231 [22], in the data set with MDA-MB-231 [24], in the data set on MDA-MB-231 [25] and in the data set on HepG2 [26] was Active. Further, the Activity result was “Non-Toxic” in the data set with MDA-MB-231 [6], “Non-Toxic” in the data set with MDA-MB-231 [13] and “Dose-Dependent Effect” in the data set with MDA-MB-231 [16]. Besides, the result with MDA-MB-231 [11], in the data set with MDA-MB-231 [12], with HepG2 [17], with A549 [23], in the data set with MDA-MB-231 [27] and with MDA-MB-231 [28] was inactive. Besides, the inhibition result in data set [19], in data set [29] and in data set [30] was “Active” each time.
With `CNC(=O)c1cc(Oc2ccc(NC(=O)Nc3ccc(Cl)c(C(F)(F)F)c3)cc2)ccn1`, the result with HepG2 [31] was Active. For the same compound, the inhibition entry in the data set with HepG2 [32] is “Active”.
For the compound `COc1ccc2cc3[n+](cc2c1OC)CCc1cc2c(cc1-3)OCO2`, in the data set on MDA-MB-231 [5], the outcome was Active.
`COc1cc([C@@H]2c3cc4c(cc3[C@@H](O[C@@H]3O[C@@H]5CO[C@@H](C)O[C@H]5[C@H](O)[C@H]3O)[C@H]3COC(=O)[C@H]23)OCO4)cc(OC)c1O`: in the data set on MDA-MB-231 [5], the result was Active.
